Reference: PMC2585982 (Toxicology and applied pharmacology, 2008)

Tests used:
GSTμ = experiment: Western blot of liver cytosol, GSTμ protein expression; type: in vivo, mice; conditions: SENCAR mice, 35, 70, 150 mg/kg p.o.
P450 3A11 = experiment: Liver microsomal P450 3A activity; type: in vivo, mice; conditions: mouse, in vivo
PXR LBD and SRC-1 RID = PXR LBD and SRC-1 RID (Mus musculus, UniProt O54915); experiment: Mammalian two-hybrid assay, Gal-SRC-1 RID + VP-L-PXR in CV-1 cells; type: cell-based; conditions: isopimpinellin 50 μM; PCN 10 μM; Figure 7A
PXR LBD and SRC-1 RID, sequence (Q15788 570-780 partner limits assumed, one chain of several): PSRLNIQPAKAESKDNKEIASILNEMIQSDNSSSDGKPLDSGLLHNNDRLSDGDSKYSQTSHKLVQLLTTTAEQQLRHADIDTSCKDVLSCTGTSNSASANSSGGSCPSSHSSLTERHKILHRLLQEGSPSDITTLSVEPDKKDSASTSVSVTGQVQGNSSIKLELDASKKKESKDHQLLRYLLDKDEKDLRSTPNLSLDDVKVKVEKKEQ
Summary of the method: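 Mammalian two-hybrid in CV-1 cells co-transfected with Gal-SRC-1 RID and/or VP-L-PXR, plus MH100-tk-luc reporter and CMX-β-gal. Cells were exposed to compound or solvent control in medium for 18–24 h. Interaction was taken as luciferase activity normalised to β-gal activity; mean ± SD.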

PXR = target: T1, PXR (Mus musculus, UniProt O54915); experiment: PXR-DR3 reporter assay; type: cell-based
T1 sequence (O54915 1-431): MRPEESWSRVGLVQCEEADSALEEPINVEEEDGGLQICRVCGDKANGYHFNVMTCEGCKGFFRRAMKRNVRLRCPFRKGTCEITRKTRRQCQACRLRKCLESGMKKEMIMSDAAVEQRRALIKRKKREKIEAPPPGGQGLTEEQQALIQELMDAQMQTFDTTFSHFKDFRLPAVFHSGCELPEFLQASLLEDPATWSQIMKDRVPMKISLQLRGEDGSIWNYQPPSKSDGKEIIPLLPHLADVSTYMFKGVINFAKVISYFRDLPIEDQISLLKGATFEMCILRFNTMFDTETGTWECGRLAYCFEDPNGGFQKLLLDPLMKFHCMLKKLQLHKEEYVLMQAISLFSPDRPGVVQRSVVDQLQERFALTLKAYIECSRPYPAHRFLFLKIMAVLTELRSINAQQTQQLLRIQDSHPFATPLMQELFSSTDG
T1 sequence (P19793 1-462 partner): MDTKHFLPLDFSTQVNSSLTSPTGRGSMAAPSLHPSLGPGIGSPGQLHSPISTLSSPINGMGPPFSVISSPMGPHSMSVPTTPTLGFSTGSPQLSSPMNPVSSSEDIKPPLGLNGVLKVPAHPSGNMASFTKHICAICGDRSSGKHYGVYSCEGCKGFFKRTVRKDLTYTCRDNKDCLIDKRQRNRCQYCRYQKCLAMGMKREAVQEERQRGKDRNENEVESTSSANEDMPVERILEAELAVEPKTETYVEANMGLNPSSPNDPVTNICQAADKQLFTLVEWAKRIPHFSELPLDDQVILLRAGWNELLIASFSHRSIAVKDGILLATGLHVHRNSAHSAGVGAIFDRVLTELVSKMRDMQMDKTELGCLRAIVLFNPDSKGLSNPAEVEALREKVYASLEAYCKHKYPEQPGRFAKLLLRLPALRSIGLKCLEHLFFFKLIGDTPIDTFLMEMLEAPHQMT

Cyp3a11 mRNA = experiment: Northern blot of liver RNA, Cyp3a11 mRNA in CAR; conditions: isopimpinellin 150 mg/kg p.o. 24 h, TC 3 mg/kg i.p. 6 h

Structure (SMILES): COc1c2ccoc2c(OC)c2oc(=O)ccc12 [isopimpinellin, 5,8-dimethoxypsoralen]
- Hepatic expression of GST μ protein, dose-response study (GSTμ): no increase
- P450 3A activity, liver microsomes, dose-response study (P450 3A11): increased
- Increase in P450 3A activity (testosterone), liver microsomes (P450 3A11; po, 100 mg/kg): 3–4 fold
- Induced interaction of PXR LBD and SRC-1 RID compared to the control (PXR LBD and SRC-1 RID): over 4 fold
- EC50 (PXR): 15.8 µM
- Max (concentration to reach maximal effect), PXR-DR3 (PXR; CV-1 cells, full length PXR): 30,000 nM
- Induction of hepatic Cyp3a11 mRNA, CAR(−/−) mice (Cyp3a11 mRNA): still observed
- Induction of hepatic Cyp3a11 mRNA, CAR(+/+) mice (Cyp3a11 mRNA; male and female): ~ 4 fold
